# Measured values collected from several papers.
# Each line is one published result; the experiments were not run side by side.
# Target: Mitogen-activated protein kinase kinase kinase 11 (MAP3K11, Homo sapiens, UniProt Q16584)
Compound,effect on,method,concentration,remaining binding
CN(C)c1ncc(F)c(-c2cnn3ncccc23)n1,binding,,1 µM,88%
Cn1cc(Cl)c2c(Oc3c(F)cc(Nc4cc(Cl)nc(N)n4)cc3F)ccnc21,cell-free assay,competition with immobilised ligand,0.1 µM,100%
O=C(NCCCN1CCOCC1)c1ccc(Nc2ncc(Cl)c(-c3ccc(Cl)s3)n2)cc1,binding,competition with immobilised ligand,1 µM,13%
CCN1CCN(Cc2ccc(C(=O)Nc3ccc(C)c(Oc4ccc5c(c4)CC(=O)N5)c3)cc2C(F)(F)F)CC1,binding,competition with immobilised ligand,1 µM,100%
CN(c1nccc(-c2cnn3ncccc23)n1)C1CC1,binding,,1 µM,100%
COc1cccc(CNC(=O)c2nc3scc(COCc4ccc(C(=O)O)cc4)c3c(=O)[nH]2)c1,cell-free assay,competition with immobilised ligand,1 µM,100%
c1cncc(-c2cccc(Nc3nccc(NC4CCCCC4)n3)c2)c1,binding,competition with immobilised ligand,10 µM,30%
O=C(NCC1CCOCC1)c1n[nH]cc1NC(=O)c1c(F)cccc1F,binding,competition with immobilised ligand,1 µM,100%
CCCOc1ccc([C@H]2[C@H](C(=O)O)[C@@H](c3ccc4c(c3)OCO4)CN2CC(=O)Nc2c(CC)cccc2CC)cc1,cell-free assay,competition with immobilised ligand,1 µM,100%
FC(F)(F)Oc1cccc(-c2cnc3ccc(-c4ccncc4)nn23)c1,cell-free assay,competition with immobilised ligand,5 µM,95%
N[C@H]1CCN(c2nccc(-c3cnn4ncccc34)n2)C1,binding,,1 µM,85%
FC(F)(F)c1ccc2c(c1)nc(-c1cccnc1)n2C1CC1,cell-free assay,competition with immobilised ligand,1 µM,100%
O=C(NCCCN1CCOCC1)c1ccc(Nc2nccc(-c3cc4ccccc4s3)n2)cc1,binding,competition with immobilised ligand,1 µM,39%
CN(C)c1nccc(-c2cnc3ncccn23)n1,binding,,1 µM,88%
CN1CCN(c2cnc3c(C4CCN(C(=O)c5ccc(OC(F)(F)F)cc5N)CC4)ncnc3c2)CC1,cell-free assay,competition with immobilised ligand,1 µM,100%
CNC(=O)[C@@H]1CC[C@@H](n2c(-c3ccc4cnccc4c3)nc3ccc(C(=O)NCc4cccc(C(N)=O)c4)cc32)C1,binding,competition with immobilised ligand,1 µM,100%
c1cnn2ncc(-c3ccnc(N4CCC45COC5)n3)c2c1,binding,,1 µM,100%
O=C(Nc1ccc(Oc2ccc(F)cc2)cc1)N1CCc2ncccc2[C@H]1c1ccc(F)cc1,cell-free assay,competition with immobilised ligand,1 µM,78%
O=C(c1ccc(Nc2ncc(Cl)c(-c3ccc(Cl)s3)n2)cc1)N1CCC(N2CCCC2)CC1,binding,competition with immobilised ligand,1 µM,13%
COc1ccnn2ncc(-c3ccnc(N(C)C)n3)c12,binding,,1 µM,100%
